Measurements collected from several papers.
Each line is one published result; the experiments were not run side by side.
FGFR1: Fibroblast growth factor receptor 1 (FGFR1, Homo sapiens, UniProt P11362)

O=c1[nH]c2ccccc2n1C1CCN(Cc2ccc(-c3[nH]c4cc5ncnc5cc4nc3-c3ccccc3)cc2)CC1 — remaining signal (FGFR1; cell-free assay; 0.5 µM): 102%
Cn1cc(-c2cc(F)cc(N3CCn4c(cc5c4CCCC5)C3=O)c2CO)cc(Nc2ccc(N3CCN(C4COC4)CC3)cn2)c1=O — inhibition (FGFR1; enzyme activity, inhibitor; 0.1 µM): 9%
C#Cc1n[nH]c2c(-c3cn([C@@H](C)c4ccccc4)c(=O)[nH]c3=O)cc(F)cc12 — inhibition (FGFR1; enzyme activity, inhibitor; 0.1 µM): 2.9%
Cn1cncc1[C@](O)(COc1ccc(C#N)cc1-c1ccc(OC(F)(F)F)cc1)c1ccc(C#N)cc1 — remaining binding (FGFR1; cell-free assay, competition with immobilised ligand; 1 µM): 62%
COc1ncccc1-c1cnn2ccc(N3CCN(C(=O)OC(C)C)CC3)nc12 — remaining binding (FGFR1; binding, competition with immobilised ligand; 1 µM): 88%
Cn1cc(-c2cccc(N3CCc4c(sc5c4CC(C)(C)C5)C3=O)c2CO)cc(Nc2ccncn2)c1=O — inhibition (FGFR1; enzyme activity, inhibitor; 1 µM): 9%
C#Cc1n[nH]c2c(-c3cn([C@@H](C)c4ccccn4)c(=O)[nH]c3=O)cc(F)cc12 — inhibition (Fibroblast growth factor receptor 1 (FGFR1, Homo sapiens, UniProt P11362, V561M); enzyme activity, inhibitor; 0.1 µM): -4.4%
Nc1ncc(-c2nc(N3CCOCC3)nc(N3CCOCC3)n2)c(C(F)F)n1 — remaining binding (FGFR1; cell-free assay, competition with immobilised ligand; 10 µM): 94%
COc1cc(Nc2ncc(F)c(Nc3ccc4c(n3)NC(=O)C(C)(C)O4)n2)cc(OC)c1OC — inhibition (FGFR1; binding, competition with immobilised ligand; 10 µM): 100%
Cc1nn(C)cc1-c1nc2c(N3CCN(Cc4ccc(Cl)cc4)CC3)c(Cl)cnc2[nH]1 — remaining binding (FGFR1; binding, competition with immobilised ligand; 1 µM): 62%
CC(C)(C)c1cc(C=C(C#N)C#N)cc(Br)c1O — remaining activity (FGFR1; enzyme activity, inhibitor; 0.5 µM): 95.9%
COCc1c(-c2cc3cc(C)cc(OC)c3s2)c2c(N)ncnn2c1CN1CCNC(=O)C1 — inhibition (FGFR1; cell-free assay, competition with immobilised ligand; 1 µM): 98%
N#CC1(c2ccccn2)CCN(Cc2cc(C(=O)O)c(=O)n3ccccc23)CC1 — remaining binding (FGFR1; cell-free assay, competition with immobilised ligand; 1 µM): 98%
